The list is not random: actives were taken first. Their share in the collection is about 2.6%.
SENP8 block-1: blocks human SENP8 cleavage of Nedd8 substrate; 360,000 tested, 0.64% active; Q96LD8; recombinant SENP8, Nedd8 substrate fluorescence; inhibition, % at 20 µM; AID 602440; in the data active = inhibition mostly above about 40%, no sharp cut-off; inactive = mostly below about 27%
SENP8 block-2: blocks the human protease SENP8. Q96LD8. purified SENP8, Z-RLRGG-aminoluciferin cleavage, luminescence. inhibition, % at 10 µM. 330,000 tested, 1.2% active; in the data active = inhibition above about 50%
SENP7 inh: SENP7 protease inhibition | inhibition, % at 5 µM | recombinant SENP7, Z-RLRGG-aminoluciferin luminescence, 40 min | Q9BQF6 | 330,000 tested, 1.5% active | AID 434973;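 active = inhibition above about 50% at the single test dose, limit read from the data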
SENP6 block: blocks the human protease SENP6; Recombinant SENP6 catalytic domain, aminoluciferin luminescence; inhibition, % at 10 µM; 330,000 tested, 1.8% active;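 active = inhibition above about 50% at the single tested dose, limit read from the data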
Target sequence (Q9GZR1 628-1112 limits assumed): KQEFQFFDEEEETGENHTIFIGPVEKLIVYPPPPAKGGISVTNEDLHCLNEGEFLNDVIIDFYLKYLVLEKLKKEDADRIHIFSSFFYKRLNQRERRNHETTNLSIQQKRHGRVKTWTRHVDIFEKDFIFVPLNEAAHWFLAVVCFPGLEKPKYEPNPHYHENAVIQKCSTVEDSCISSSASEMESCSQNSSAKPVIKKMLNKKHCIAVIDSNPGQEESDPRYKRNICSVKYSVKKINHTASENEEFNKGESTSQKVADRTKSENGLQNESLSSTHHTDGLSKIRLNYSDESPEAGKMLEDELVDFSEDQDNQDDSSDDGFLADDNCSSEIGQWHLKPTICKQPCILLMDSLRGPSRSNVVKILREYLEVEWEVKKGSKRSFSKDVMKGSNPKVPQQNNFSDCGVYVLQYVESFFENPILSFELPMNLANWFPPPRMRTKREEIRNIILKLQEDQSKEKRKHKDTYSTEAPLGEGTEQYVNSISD
Platelet DG rel: platelet dense granule release activity. human platelet-rich plasma, SFLLRN dense granule ATP release, luminescence. inhibition, %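 (compounds screened at 7.5 µM in platelet-rich plasma)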. 300,000 tested, 0.22% active;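 active = mean replicate score, as percent of positive control, at or above 50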
SENP1 FRET inh: SENP1 (human) catalytic domain inhibition; recombinant SENP1 catalytic domain, CyPet-SUMO1-YPet FRET cleavage; AID 624204; inhibition, % at 10 µM; 360,000 tested, 0.21% active; Q9P0U3;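 active = inhibition at least 30% at 10 µM, raw YFP signal under a set limit, fluorescence ratio 0.5 to 1.5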
Target sequence (Q9P0U3 419-644 limits assumed): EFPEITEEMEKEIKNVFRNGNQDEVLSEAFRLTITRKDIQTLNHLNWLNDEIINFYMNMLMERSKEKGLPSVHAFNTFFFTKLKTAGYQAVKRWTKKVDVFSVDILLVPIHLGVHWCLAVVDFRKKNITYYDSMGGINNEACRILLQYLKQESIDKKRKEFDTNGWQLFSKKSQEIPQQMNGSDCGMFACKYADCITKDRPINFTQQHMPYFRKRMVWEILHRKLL
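material = recombinant human SENP1 catalytic domain, His6-tagged | quantity = 20 pM enzyme | reagent = 25 nM SUMO1 FRET substrate | compound dosing = 10 µM single point, 0.5% DMSO | timing = 50 min enzyme reaction, room temperature, light-protected | detection = FRET, CFP and YFP emission | control set = no-enzyme low, enzyme-DMSO high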
SENP8 inh conf: SENP8 (human) inhibition, single concentration confirmation; shares compounds with SENP8 block-1; purified SENP8, Nedd8-AMC/pro-Nedd8 cleavage fluorescence, 30 min; inhibition, % at 25 µM; 1,400 tested, 15% active; AID 624319; in the data active = inhibition mostly above about 39%, no sharp cut-off; inactive = mostly below about 34%
Of the large screens only hits and unclear results are named; the others gave an inactive call (follow-up assays come after a bar, where shown).

Cc1ccc(S(=O)(=O)N2C[C@H]3[C@H]4C(=O)N(c5ccccc5)C(=O)[C@H]4CC(=O)[C@H]3[C@@H]2c2ccccc2F)cc1	SENP8 block-1 49.7 (no result: SENP8 block-2, SENP7 inh, SENP6 block, Platelet DG rel) | SENP8 inh conf inactive
COc1ccc(C(=O)/C=C/c2ccc(N3CCCCC3)c([N+](=O)[O-])c2)cc1	none
C[C@@H]1O[C@H](C2CCCC2)Cc2[nH]c(=S)[nH]c(=O)c21	none (no result: SENP8 block-2, SENP7 inh, SENP6 block, Platelet DG rel)
O=C(Nc1ccccc1Cl)c1ccc(C(=O)Nc2ccccc2Cl)cc1	none (no result: SENP8 block-2, SENP7 inh, SENP6 block, Platelet DG rel)
c1ccc2[nH]c3cc4ncnc4cc3nc2c1	SENP8 block-1 47.8 | SENP8 inh conf 59.8
COc1cc(/C=C2\SC(=S)N(N3CCOCC3)C2=O)cc(OC)c1OC	none
Cc1ccc(Cn2cc(/C=C/C(=O)O)c(-c3ccccc3)n2)cc1	SENP8 block-1 43.0 | SENP8 inh conf inactive
COc1ccc2oc(=O)c(C(=O)Nc3cccc(C(C)=O)c3)cc2c1	none
NC(Cc1ccccc1)c1csc(Nc2ccc(C(=O)c3ccccc3)cc2)n1 (centres undefined)	none (no result: SENP8 block-2, SENP7 inh, SENP6 block, Platelet DG rel)
CS(=O)(=O)N1CCN(c2ccc(NC(=O)C(c3ccccc3)c3ccccc3)cc2)CC1	none
CCC(=O)NC1=C(NC(C)c2ccccc2)C(=O)c2ccccc2C1=O (centres undefined)	none
COc1ccc(CC(=O)OCN2C(=O)c3ccccc3C2=O)cc1OC	none
CCOC(=O)C1=C(COC(=O)c2ccccc2OC(F)F)NC(=O)NC1C (centres undefined)	none
Cc1ccc(Nc2nc(N)c([N+](=O)[O-])c(N3CCOCC3)n2)cc1C	SENP8 block-1 41 | SENP8 inh conf inactive
Cc1oc2cc([N+](=O)[O-])c(O)c([N+](=O)[O-])c2c1C(=O)c1ccc(Cl)cc1	SENP8 block-1 42 | SENP8 inh conf inactive
CN1CCN(c2ccc(C(=O)c3ccc(Br)cc3)cc2[N+](=O)[O-])CC1	none
CCOc1ccc(N/C=C/C(=O)c2ccc(C)cc2)c([N+](=O)[O-])c1	SENP8 block-1 43 | SENP8 inh conf inactive
Cc1ccc(S(=O)(=O)N2CCOCC2)cc1C(=O)OCC(=O)N1CCc2ccccc2C1	SENP8 block-1 51.1 (no result: SENP8 block-2, SENP7 inh, SENP6 block) | SENP8 inh conf inactive
CCN(CC)S(=O)(=O)c1cccc(C(=O)NCCCn2ccnc2)c1	SENP8 block-1 41.7 | SENP8 inh conf inactive
Cc1ccc(NC(=O)c2sc(N)nc2-c2ccc([N+](=O)[O-])cc2)c(C)c1	SENP8 block-1 45 | SENP8 inh conf inactive
COC(=O)c1nn(-c2ccc(OC)cc2)c(=O)cc1NN	SENP8 block-1 56.6 | SENP8 inh conf inactive
CC(NC(=O)COC(=O)C1CCN(c2ccc(C(F)(F)F)cn2)CC1)c1ccc(F)cc1 (centres undefined)	none (no result: Platelet DG rel)
Clc1ccc(Br)cc1-c1nc(-c2ccncc2)no1	none
CCN(CC(=O)NC(C)(C)C)Cc1nc2c(Br)cc(Br)cc2c(=O)[nH]1	SENP8 block-1 41 | SENP8 inh conf inactive
CCOC(=O)N1CCN(C(=O)COC(=O)CNC(=O)c2ccc(C)cc2)CC1	SENP8 block-1 42.9 | SENP8 inh conf inactive
COCc1[nH][nH]c(=O)c1C=Nc1ccc(Cl)cc1	SENP8 block-1 48.2 | SENP8 inh conf inactive
CCOC(=O)c1[nH]c(C)c(C(=O)OCC(=O)N2CCCCC2C)c1C (centres undefined)	SENP8 block-1 41 | SENP8 inh conf inactive
OCC1(Cc2ccccc2F)CCCN(Cc2c(F)ccc(F)c2F)C1 (centres undefined)	none
COc1ccc(N(CC2CO2)S(=O)(=O)c2ccc(C)cc2)cc1 (centres undefined)	none
O=S(=O)(c1ccccc1)N1CCN(S(=O)(=O)c2ccccc2)C1	SENP8 block-1 40.7 | SENP8 inh conf inactive
O=C1O[C@@H]([C@H](O)CO)C(O)=C1O	SENP8 block-1 40 | SENP8 inh conf inactive
O=C(Nc1cccc(Cl)c1)c1ccc(NCCCN2CCOCC2)c([N+](=O)[O-])c1	SENP8 block-1 41.0 | SENP8 inh conf inactive
O=C(NC1CCCCC1)C(c1ccco1)N(CCc1ccccc1)C(=O)C(F)(F)F (centres undefined)	SENP8 block-1 45 | SENP8 inh conf inactive
CCC(CC)=NNc1ccc(S(N)(=O)=O)cc1[N+](=O)[O-]	SENP8 block-1 47.0 | SENP8 inh conf inactive
COc1ccccc1C(=O)N1CCN(S(=O)(=O)c2ccccc2)CC1	SENP8 block-1 45.5 | SENP8 inh conf inactive
CC(C)Cc1nnc(NC(=O)CCC(=O)N2CCN(c3ccccc3F)CC2)s1	none
O=C(O)COc1ccc(-c2nccc(-c3ccccn3)n2)cc1	none
Cc1cc(=O)oc2cc(OC(C)C(=O)NC3(C#N)CCCCC3)ccc12 (centres undefined)	none (no result: Platelet DG rel)
COc1cc(OC)c(NC(=O)[C@@H]2CCC(=O)N2C2OC(=O)c3c2ccc(OC)c3OC)cc1Cl (some centres undefined)	SENP8 block-1 51 | SENP8 inh conf inactive
O=C(c1ccc(Cl)cc1)N1CCN(c2ccc(N3CCOCC3)nn2)CC1	none (no result: SENP8 block-2, SENP7 inh, SENP6 block, Platelet DG rel)
CCOC(=O)c1nn(-c2ccc(OC)cc2)c(=O)c2c(N)scc12	SENP8 block-1 41.1 | SENP8 inh conf 53.4
COc1ccccc1OCCCn1c(=O)oc2ccc(C)cc21	SENP8 block-1 41 | SENP8 inh conf inactive
COCC1CCN(Cc2nc(-c3cccs3)no2)C1 (centres undefined)	none
COc1ccccc1OC(C)C(=O)N(Cc1ccco1)C1CCS(=O)(=O)C1 (centres undefined)	none
CC(C)(C)OC(=O)NCCCC[C@H](NC(=O)c1nc[nH]c1C(=O)N1CCc2ccccc2C1)C(=O)OC(C)(C)C	none
CCN(C(=O)COC(=O)c1cnc(C)cn1)C1CCCCC1	SENP8 block-1 40 | SENP8 inh conf inactive
O=C(CCS(=O)(=O)c1cccc2nonc12)NCCc1ccccc1	SENP8 block-1 41 | SENP8 inh conf inactive
O=[N+]([O-])c1ccc(N/N=C/c2sc(N3CCOCC3)nc2-c2ccccc2)c(S(=O)(=O)Nc2ccc(Cl)cc2)c1	SENP8 block-1 53 (no result: SENP8 block-2, SENP7 inh, SENP6 block) | SENP8 inh conf inactive
COc1cccc(OC)c1C(=O)NC(=S)N1CCCCC1c1cccnc1 (centres undefined)	SENP8 block-1 52 | SENP8 inh conf inactive

From PubChem
